Compound activity as filed in PubChem BioAssay.
G6PDH counter: L. mesenteroides G6PDH inhibition counter-screen; inhibition, % at 5 µM; 0.12% of 200,000 active; AID 1020; Purified L. mesenteroides G6PDH, diaphorase/resazurin coupled fluorescence, 45 min; in the data active means inhibition above about 50%
Diaphorase inh: inhibits diaphorase or chemically oxidizes, flagging diaphorase assay artifacts. diaphorase resazurin-to-resorufin fluorescence, NADH, 16 min; bacterial (C. kluyveri) enzyme, not human. 0.69% of 190,000 active. inhibition, % at 20 µM;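 active means primary screen inhibition at 20 µM above a set limit, cut at about 50% in these data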
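System: Bacterial diaphorase enzyme (C. kluyveri) | Incubation: 16-min room-temperature incubation before reading | Benchmarks: No-NADH positive control and DMSO neutral control | Measured by: Resorufin fluorescence 544/590 nm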
FLuc inh counter: Photinus pyralis luciferase inhibition counter-screen | P08659 | ATPLite firefly luciferase biochemical luminescence, 10 min | inhibition, % at 10 µM | 1.5% of 200,000 active | AID 1006;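 active means inhibition above about 50% when tested at 10 µM, limit read from the data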
Target sequence (P08659 whole entry, looked up): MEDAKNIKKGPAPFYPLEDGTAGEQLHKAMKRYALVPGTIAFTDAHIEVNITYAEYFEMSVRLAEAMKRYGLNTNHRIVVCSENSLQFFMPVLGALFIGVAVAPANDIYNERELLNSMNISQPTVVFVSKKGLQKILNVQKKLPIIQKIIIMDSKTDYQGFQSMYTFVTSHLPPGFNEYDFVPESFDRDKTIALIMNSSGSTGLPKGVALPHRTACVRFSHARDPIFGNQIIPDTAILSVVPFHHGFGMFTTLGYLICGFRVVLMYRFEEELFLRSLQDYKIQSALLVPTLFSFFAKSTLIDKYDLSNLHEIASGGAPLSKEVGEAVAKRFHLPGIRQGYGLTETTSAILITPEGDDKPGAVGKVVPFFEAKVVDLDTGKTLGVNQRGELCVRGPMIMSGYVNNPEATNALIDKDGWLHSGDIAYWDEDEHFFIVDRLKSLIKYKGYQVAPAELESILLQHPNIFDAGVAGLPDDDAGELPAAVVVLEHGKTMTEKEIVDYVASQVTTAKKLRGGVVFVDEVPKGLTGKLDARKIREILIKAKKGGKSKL
Diaphorase act: counter-screen for diaphorase-based assays: diaphorase activators and chemical reducers | Diaphorase/resazurin coupled assay, resorufin fluorescence, 16 min; hits give high values; 1 = vehicle wells, 0 = NADH-free wells | AID 1229 | activation factor at 20 µM | 0.005% of 190,000 active;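 active means diaphorase activity raised at least twofold by the compound at 20 µM; inactive means activation factor below 2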
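Material: Clostridium kluyveri diaphorase, purified enzyme; Quantity: enzyme 0.07 U/mL final; Medium: HEPES pH 7.4 buffer with MgCl2 and Tween 20; Dosing: single compound dose of 20 µM, 1% DMSO final; Schedule: 16 min reaction at room temperature; Measured by: red resorufin fluorescence at 544/590 nm excitation/emission.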
FLuc act counter: affects firefly luciferase, flagging false hits in luciferase stimulation screens | P08659 | ATPlite luciferase biochemical, luminescence, 10 min; 0 = ATP-free wells, 1 = DMSO control | activation factor at 10 µM | 200,000 tested, under 10 active | AID 1027;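 active means luciferase activation factor, scaled between plate controls, of at least 2 with compound at 10 µM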
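System: luciferase plus luciferin reagent, cell-free; medium: PBS as buffer for the ATP substrate; dosing: test compounds dosed from 2 mM stocks in 100% DMSO; timing: 10 min post-reagent at room temperature; measured by: luminescence measurement of luciferase light output; evaluation: luciferase activation, seen as luminescence increase over controls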
A number is an active result; – = inactive; · = no result given. Rows were chosen to be rich in hits. Some 2.3% of all compounds tested hit in one or more screens of this group.

SMILES	G6PDH counter	Diaphorase inh	FLuc inh counter	Diaphorase act	FLuc act counter
Cn1c(N)c(S(=O)(=O)N2CCN(c3ccccc3)CC2)c(=O)n(C)c1=O	–	–	–	–	–
Nc1nn(-c2ccccc2)c(N)c1N=Nc1ccc2c(c1)OCO2	–	–	51	–	–
O=c1c(O[C@@H]2O[C@H](CO)[C@H](O)[C@H](O)[C@H]2O)c(-c2ccc(O)c(O)c2)oc2cc(O)cc(O)c12	–	56	–	–	–
COc1cccc(C(=O)O/N=C(\C)c2cnccn2)c1	–	–	65.2	–	–
O=C1/C(=C\c2ccc3ccccc3c2)CCCc2ccccc21	–	–	52	–	–
Oc1ccc(-c2cn3c(n2)SCC3)cc1O	–	52	–	–	–
COc1cc(C=Nc2cccc(C)c2)c(O)c([N+](=O)[O-])c1	–	–	–	–	–
CCc1nnc(NC(=O)C2c3ccccc3Oc3ccccc32)s1	–	–	–	–	–
C/C(=N\Nc1cccc2cccnc12)c1ccc[nH]1	–	–	86.2	–	–
COc1ccc(NC(=O)c2cccnc2Nc2ccc(OC)cc2)cc1	–	–	–	–	–
Cc1ccc(C(=O)COC(=O)c2cc(=O)[nH]c3ccccc23)cc1C	–	–	55	–	–
CC1=NN(Cc2c(C)nn(Cc3ccccc3)c2C)C(C)(C)C1	–	–	–	–	–
CCS(=O)(=O)Nc1ccc(-c2nc3cccnc3s2)cc1	–	–	67.2	–	–
CCOc1cc(/C=N/NC(=O)CCc2n[nH]c(=O)[nH]c2=O)ccc1O	–	–	–	–	–
O=C(CSc1nnc(-c2ccccc2)o1)OCc1ccccc1	–	–	–	–	–
Cc1cc(C)nc(SCc2cc(=O)c(OC(=O)c3ccco3)co2)n1	–	–	–	–	–
CC(/C=N/NC(=O)Cc1cccs1)=C\c1ccco1	–	–	–	–	–
CCC1CCC(NC(=O)Nc2cccc(OC)c2)CC1 (configuration not stated)	–	–	–	–	–
Cc1nc(CNC(=O)CC2C(=O)NCCN2Cc2cccc(Oc3ccccc3)c2)cs1 (configuration not stated)	–	–	–	–	–
COCCNC(=O)C1CCN(S(=O)(=O)c2ccccc2)CC1	–	–	–	–	–
O=C1c2sc3nc4n(c(=O)c3c2CCC1Br)CCCCC4 (configuration not stated)	–	62.5	–	–	–
CN1C(=O)/C(=C/c2cc(C(C)(C)C)c(O)c(C(C)(C)C)c2)NC1=S	–	–	–	–	–
CC(=O)N1CCN(c2ccc(NC(=O)c3ccc4c(c3)OCCO4)cc2)CC1	–	–	–	–	–
Cc1ccc(O)c(C=Nc2cc(C)ccc2O)c1	–	–	–	–	–
Cc1cc(-c2n[nH]c(=S)o2)c(C)n1-c1ccccc1	–	–	67	–	–
SMILES	G6PDH counter	Diaphorase inh	FLuc inh counter	Diaphorase act	FLuc act counter
O=C(c1ccccc1)c1cnc(-c2ccccc2)s1	–	–	55	–	–
O=C(CSc1nnc(-c2ccco2)c(-c2ccco2)n1)c1ccccc1	–	·	–	·	–
Cc1ccc(NC(=S)c2ccc(N(C)C)cc2)cc1	–	–	58	–	–
CCN(CC)c1ccc(N=Nc2nn(C)c(C)c2[N+](=O)[O-])cc1	–	–	76	–	–
Cc1nc2c(c(=O)n1CCC1=CCCCC1)c1nc3ccccc3nc1n2/N=C/c1ccco1	–	70.2	–	–	–
O=C(O)c1cccc(N/N=C/c2cn(-c3ccccc3)nc2-c2cccs2)c1	–	–	54.0	–	–
COc1cc(/C=N/Nc2nn3cnnc3c3ccccc23)ccc1O	–	–	93.9	–	–
COc1ccc(CCNc2ccc(N3C(=O)CC(C)C3=O)cc2[N+](=O)[O-])cc1OC (configuration not stated)	–	–	–	–	–
CN(C)c1ccc(C2SCCN2C(=O)c2ccc([N+](=O)[O-])cc2)cc1 (configuration not stated)	–	–	–	–	–
CC/C(=N\N=C1\SC(C)C(=O)N1Cc1ccco1)c1ccccc1 (configuration not stated)	–	–	–	–	–
Cc1ccc(NC(=O)c2ccc3c(c2)OCCO3)cc1	–	–	89	–	–
CC(=O)C1=C(c2ccc(Br)cc2)C(=O)c2ccccc2C1=O	–	62	–	–	–
O=C(/C=C/Sc1ccccc1)c1ccc(Cl)cc1	–	–	61	–	–
Nc1c(C(=O)NCC2CCCO2)sc2nc3c(c(-c4ccco4)c12)CC/C3=C\c1ccco1 (configuration not stated)	–	89	–	–	–
COc1cc([N+](=O)[O-])cc(/C=N/NC(=O)CC#N)c1O	–	51	–	–	–
Cc1ccn2cc(CNS(=O)(=O)c3ccc(Cl)s3)nc2c1	–	–	–	–	–
Cc1ccc(/C(N)=N/OC(=O)c2ccc(F)cc2)cc1	–	–	68.0	–	–
CCC(C)C(NC(N)=O)C(=O)Nc1ccc(C(=O)OC)cc1 (configuration not stated)	–	–	–	–	–
CN(C)S(=O)(=O)c1ccc(Cl)c(NC(=O)COC(=O)/C=C/c2ccco2)c1	–	–	–	–	–
O=C(O)/C=C/C(=O)Nc1ccccc1C(=O)OCC(=O)c1ccc2c(c1)OCCO2	–	–	96	–	–
Cc1nc2ccccc2n1C(=O)c1ccc(Cl)cc1[N+](=O)[O-]	–	54	–	–	–
CC(C)c1cc(C(=O)N/N=C/c2cccnc2)cs1	–	–	64.2	–	–
Oc1ccc(/C=N/N(Cc2ccccc2)c2ccccc2)c(O)c1O	–	87	–	–	–
CCc1ccc(NC(=O)c2cnn3ccccc23)cc1	–	–	78	–	–
COc1cccc(/C=N/Nc2nn3cnnc3c3ccccc23)c1	–	–	70.7	–	–
SMILES	G6PDH counter	Diaphorase inh	FLuc inh counter	Diaphorase act	FLuc act counter
Cc1ccc(-c2n[nH]c(=S)n2/N=C/C=C/c2ccccc2[N+](=O)[O-])cc1	–	55	–	–	–
O=S(=O)(NCCOCC(F)(F)C(F)F)c1ccc2oc3ccccc3c2c1	–	–	–	–	–
Nc1cc2nc[nH]c2cc1N	–	61	–	–	–
O=[N+]([O-])c1ccccc1/C=N/n1c(-c2cccnc2)n[nH]c1=S	–	–	–	–	–
C/C(=N\NC(=O)c1ccc(Br)cc1)C1C(=O)c2ccccc2C1=O	–	–	–	–	–
O=C(c1ccccc1)c1cnc(-c2ccc(Cl)cc2)s1	–	–	–	–	–
CC(C)C(=O)NC(c1ccco1)c1ccc2cccnc2c1O (configuration not stated)	–	54.7	–	–	–
Cc1cc(N/C=C/C(=O)c2cccs2)ccc1F	–	–	80	–	–
O=[N+]([O-])c1cc2c(cc1/C=N/n1c(-c3ccccc3)n[nH]c1=S)OCO2	–	55	–	–	–
CNc1nnc(-c2ccncc2)s1	–	–	–	–	–
CCOC(=O)SC1=N/C(=C\c2ccc(N(C)C)cc2)C(=O)S1	–	50	–	–	–
Cc1nnc(NC(=O)C2CCN(c3cnccn3)CC2)s1	–	–	–	–	–
COc1ccc(CCNC(=O)CC2Nc3ccccc3NC2=O)cc1OC (configuration not stated)	–	52	–	–	–
CN(C(=O)COC(=O)c1ccc([N+](=O)[O-])cc1N)c1ccccc1	–	–	–	–	–
